Laboratory results from ChEMBL document CHEMBL1149705, “Synthesis and antimicrobial evaluation of new chalcones containing piperazine or 2,5-dichlorothiophene moiety” (2007).
≈ marks a conversion by molar mass, not a printed value.

What was measured:
Assay type in all cases: functional
Pichia kudriavzevii [1] = test: Antifungal activity against Candida krusei GO3 at 250 ug/ml after 48 hrs by agar well diffusion technique; conditions: read-out: IZ
Proteus vulgaris = test: Antibacterial activity against Proteus vulgaris at 250 ug/ml after 48 hrs by agar well diffusion technique; conditions: read-out: IZ
Summary of the method: (§1)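 Cup-plate agar well diffusion on nutrient agar, set for 1–1.5 h. Cups of 10 mm were bored with a sterile cork borer, and test solution was added by sterile syringe. Plates were incubated at 37 °C for 48 h. The read-out was inhibition zone diameter in mm, graded 0–6 mild, 7–13 moderate and 14–26 efficacy. Ciprofloxacin was the standard; 10% DMSO served as solvent control.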

Staphylococcus aureus = test: Antibacterial activity against Staphylococcus aureus 209p at 250 ug/ml after 48 hrs by agar well diffusion technique; conditions: read-out: IZ; summary of the method: as §1
Escherichia coli = test: Antibacterial activity against Escherichia coli ESS 2231 at 250 ug/ml after 48 hrs by agar well diffusion technique; conditions: read-out: IZ; summary of the method: as §1
Klebsiella pneumoniae = test: Antibacterial activity against Klebsiella pneumoniae at 250 ug/ml after 48 hrs by agar well diffusion technique; conditions: read-out: IZ; summary of the method: as §1
Aspergillus fumigatus = test: Antifungal activity against Aspergillus fumigatus at 250 ug/ml after 48 hrs by agar well diffusion technique; conditions: read-out: IZ; summary of the method: as §1
Candida albicans [2] = test: Antifungal activity against Candida albicans at 250 ug/ml after 48 hrs by agar well diffusion technique; conditions: read-out: IZ
Nakaseomyces glabratus [3] = test: Antifungal activity against Candida glabrata HO3 at 250 ug/ml after 48 hrs by agar well diffusion technique; conditions: read-out: IZ
Candida albicans [4] = test: Antifungal activity against Candida albicans after 48 hrs by agar well diffusion technique
Pichia kudriavzevii [5] = test: Antifungal activity against Candida krusei GO3 after 48 hrs by agar well diffusion technique
Nakaseomyces glabratus [6] = test: Antifungal activity against Candida glabrata HO3 after 48 hrs by agar well diffusion technique

SMILES | zone of inhibition at 250 µg/mL (Pichia kudriavzevii [1]) | zone of inhibition at 250 µg/mL (Proteus vulgaris) | zone of inhibition at 250 µg/mL (Staphylococcus aureus) | zone of inhibition at 250 µg/mL (Escherichia coli) | zone of inhibition at 250 µg/mL (Klebsiella pneumoniae) | zone of inhibition at 250 µg/mL (Aspergillus fumigatus) | zone of inhibition at 250 µg/mL (Candida albicans [2]) | zone of inhibition at 250 µg/mL (Nakaseomyces glabratus [3]) | MIC50 (Candida albicans [4]) | MIC50 (Pichia kudriavzevii [5]) | MIC50 (Nakaseomyces glabratus [6])
O=C(/C=C/C=C/c1ccccc1)c1ccc(N2CCNCC2)cc1 | 14 mm | 8 mm | 10 mm | 16 mm | 5 mm | 14 mm | 9 mm | 6 mm | 90 µg/mL (≈ 283 µM) | 60 µg/mL (≈ 188 µM) | 75 µg/mL (≈ 236 µM)
O=C(/C=C/c1ccccc1)c1ccc(N2CCNCC2)cc1 | 24 mm | 20 mm | 22 mm | 24 mm | 18 mm | 22 mm | 24 mm | 24 mm | 4.56 µg/mL (≈ 15.6 µM) | 5.38 µg/mL (≈ 18.4 µM) | 7.57 µg/mL (≈ 25.9 µM)
O=C(/C=C/c1ccccc1)c1cc(Cl)sc1Cl | 26 mm | 22 mm | 18 mm | 20 mm | 18 mm | 24 mm | 26 mm | 26 mm | 2.22 µg/mL (≈ 7.84 µM) | 3.17 µg/mL (≈ 11.2 µM) | 4.65 µg/mL (≈ 16.4 µM)
Cc1cccc(/C=C/C(=O)c2ccc(N3CCNCC3)cc2)c1 | 24 mm | 20 mm | 24 mm | 22 mm | 16 mm | 20 mm | 16 mm | 22 mm | 6.89 µg/mL (≈ 22.5 µM) | 5.69 µg/mL (≈ 18.6 µM) | 9.94 µg/mL (≈ 32.4 µM)
Cc1ccc(/C=C/C(=O)c2ccc(N3CCNCC3)cc2)cc1 | 22 mm | 14 mm | 16 mm | 14 mm | 14 mm | 18 mm | 22 mm | 24 mm | 8.75 µg/mL (≈ 28.6 µM) | 7.02 µg/mL (≈ 22.9 µM) | 7.66 µg/mL (≈ 25 µM)
COc1ccc(/C=C/C(=O)c2cc(Cl)sc2Cl)cc1 | 18 mm | 14 mm | 14 mm | 18 mm | 16 mm | 22 mm | 20 mm | 18 mm | 5 µg/mL (≈ 16 µM) | 18.2 µg/mL (≈ 58 µM) | 16.4 µg/mL (≈ 52.3 µM)
O=C(/C=C/c1ccc(Cl)cc1)c1cc(Cl)sc1Cl | 22 mm | 14 mm | 14 mm | 16 mm | 8 mm | 18 mm | 24 mm | 14 mm | 4.65 µg/mL (≈ 14.6 µM) | 70 µg/mL (≈ 220 µM) | 40 µg/mL (≈ 126 µM)
COc1ccc(/C=C/C(=O)c2ccc(N3CCNCC3)cc2)cc1 | 14 mm | 14 mm | 24 mm | 22 mm | 16 mm | 18 mm | 22 mm | 18 mm | 9.12 µg/mL (≈ 28.3 µM) | 50 µg/mL (≈ 155 µM) | 16.2 µg/mL (≈ 50.4 µM)
COc1cc(/C=C/C(=O)c2ccc(N3CCNCC3)cc2)cc(OC)c1OC | 12 mm | 6 mm | 6 mm | 8 mm | 9 mm | 12 mm | 9 mm | 9 mm | 65 µg/mL (≈ 170 µM) | 75 µg/mL (≈ 196 µM) | 60 µg/mL (≈ 157 µM)
Cc1cccc(/C=C/C(=O)c2cc(Cl)sc2Cl)c1 | 22 mm | 6 mm | 11 mm | 20 mm | 10 mm | 20 mm | 10 mm | 14 mm | 51.1 µg/mL (≈ 172 µM) | 42.3 µg/mL (≈ 142 µM) | 65 µg/mL (≈ 219 µM)
O=C(/C=C/c1ccc(Cl)cc1)c1ccc(N2CCNCC2)cc1 | 20 mm | 16 mm | 18 mm | 22 mm | 14 mm | 12 mm | 18 mm | 14 mm | 55 µg/mL (≈ 168 µM) | 60 µg/mL (≈ 184 µM) | 60 µg/mL (≈ 184 µM)
O=C(/C=C/c1cccc([N+](=O)[O-])c1)c1ccc(N2CCNCC2)cc1 | 18 mm | 18 mm | 24 mm | 26 mm | 14 mm | 20 mm | 16 mm | 18 mm | 6.75 µg/mL (≈ 20 µM) | 18.6 µg/mL (≈ 55 µM) | 16.8 µg/mL (≈ 49.8 µM)
Cc1ccc(/C=C/C(=O)c2cc(Cl)sc2Cl)cc1 | 10 mm | 9 mm | 12 mm | 16 mm | 8 mm | 6 mm | 16 mm | 12 mm | 70 µg/mL (≈ 236 µM) | 70 µg/mL (≈ 236 µM) | 80 µg/mL (≈ 269 µM)
COc1cc(/C=C/C(=O)c2cc(Cl)sc2Cl)cc(OC)c1OC | 22 mm | 12 mm | 12 mm | 14 mm | 6 mm | 14 mm | 6 mm | 20 mm | 78 µg/mL (≈ 209 µM) | 40.1 µg/mL (≈ 108 µM) | 45.1 µg/mL (≈ 121 µM)
O=C(/C=C/c1cccc([N+](=O)[O-])c1)c1cc(Cl)sc1Cl | 12 mm | 18 mm | 24 mm | 22 mm | 20 mm | 16 mm | 18 mm | 14 mm | 5.97 µg/mL (≈ 18.2 µM) | 50 µg/mL (≈ 152 µM) | 50 µg/mL (≈ 152 µM)
O=C(/C=C/C=C/c1ccccc1)c1cc(Cl)sc1Cl | 16 mm | 11 mm | 9 mm | 16 mm | 7 mm | 20 mm | 8 mm | 16 mm | 75 µg/mL (≈ 243 µM) | 55.6 µg/mL (≈ 180 µM) | 60 µg/mL (≈ 194 µM)
O=C(O)c1cn(C2CC2)c2cc(N3CCNCC3)c(F)cc2c1=O [CIPROFLOXACIN] | – | 24 mm | 22 mm | – | 24 mm | 24 mm | – | – | – | – | –
OC(Cn1cncn1)(Cn1cncn1)c1ccc(F)cc1F [FLUCONAZOLE] | 29 mm | – | – | – | – | – | 29 mm | 29 mm | 50 µg/mL (≈ 163 µM) | 50 µg/mL (≈ 163 µM) | 50 µg/mL (≈ 163 µM)
